Measured values reported in ChEMBL document CHEMBL4351000, “Inhibitory selectivity among class I HDACs has a major impact on inflammatory gene expression in macrophages” (Eur J Med Chem, 2019).
Active and inactive are the calls of the source. The rule behind the calls is not given here.

Tests used:
Histone deacetylase 1 = Histone deacetylase 1 (Homo sapiens, UniProt Q13547); assay: Inhibition of human recombinant C-terminal His/FLAG-tagged HDAC1 using Boc-Lys-(epsilon-Ac)-AMC as fluorogenic substrate incubated for 90 mins by fluorescence based assay
Histone deacetylase 2 = Histone deacetylase 2 (Homo sapiens, UniProt Q92769); assay: Inhibition of human recombinant C-terminal FLAG-tagged HDAC2 using Boc-Lys-(epsilon-Ac)-AMC as fluorogenic substrate incubated for 90 mins by fluorescence based assay
[1] = biological target: Histone deacetylase 3/Nuclear receptor corepressor 2 (HDAC3/NCoR2) (Homo sapiens, UniProt O15379); assay: Inhibition of human recombinant C-terminal His-tagged HDAC3/NCOR2 using Boc-Lys-(epsilon-Ac)-AMC as fluorogenic substrate incubated for 90 mins by fluorescence based assay; type: protein-complex assay
RAW264.7 = assay: Cytotoxicity against mouse RAW264.7 cells assessed as cell viability at 1 to 5 uM incubated for 24 hrs by MTS assay; type: cell-based; settings: raw264.7, 24 h
In short: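 RAW264.7 macrophages (passage 5–16) were grown in DMEM GlutaMAX with 10% FBS at 37 °C and 5% CO₂, then seeded at 25,000 cells/cm². The next day, medium was replaced with inhibitor-containing medium for 24 h at 37 °C. MTS reagent was added for 2 h at 37 °C in the dark. Absorbance was read at 490 nm and expressed as % of control.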

[2] = biological target: Histone deacetylase 1 (Mus musculus) (UniProt O09106); assay: Inhibition of HDAC1 in LPS/IFNgamma-stimulated mouse RAW blue cells assessed as upregulation of NFkappaB transcriptional activity by measuring increase in SEAP activity at 1 to 5 uM pretreated for 16 hrs followed by LPS stimulation and measured after 4 hrs by quanti blue reagent-based reporter gene assay
In short: (§1)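 NF-κB SEAP reporter assay in RAW264.7-derived RAW-Blue cells (passage 4–14), seeded at about 550,000 cells/mL. Cells were pre-incubated with inhibitor for 16 h, then stimulated with 10 ng/mL LPS/IFNγ for 4 h. Supernatant was mixed 1:9 into QUANTI-Blue and incubated 3 h at 37 °C; absorbance was read at 650 nm as % of control. Mean ± SD of 3 independent experiments.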

[3] = biological target: T1, Histone deacetylase 1/2 (Mus musculus) (UniProt O09106+P70288); assay: Inhibition of HDAC1/2 in LPS/IFNgamma-stimulated mouse RAW264.7 cells assessed as upregulation of TNF-alpha gene expression at 1 to 5 uM pretreated for 16 hrs followed by LPS stimulation and measured after 4 hrs by RT-qPCR analysis; type: cell-based
In short: (§2)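 RAW264.7 cells were treated with inhibitor for 20 h in total, with LPS/IFNγ added for the final 4 h; vehicle was a proportional DMSO dilution. Cells were washed twice with DPBS, total RNA was isolated, and IL10, iNOS, IL6 and TNFα transcripts were quantified by RT-qPCR relative to vehicle. Mean ± SD of 2–3 independent experiments.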

[4] = biological target: T1, Histone deacetylase 1/2 (Mus musculus); assay: Inhibition of HDAC1/2 in LPS/IFNgamma-stimulated mouse RAW264.7 cells assessed as upregulation of IL-6 gene expression at 1 to 5 uM pretreated for 16 hrs followed by LPS stimulation and measured after 4 hrs by RT-qPCR analysis; type: cell-based; in short: as §2
[5] = biological target: T1, Histone deacetylase 1/2 (Mus musculus); assay: Inhibition of HDAC1/2 in LPS/IFNgamma-stimulated mouse RAW264.7 cells assessed as upregulation of iNOS gene expression at 1 to 5 uM pretreated for 16 hrs followed by LPS stimulation and measured after 4 hrs by RT-qPCR analysis; type: cell-based; in short: as §2
[6] = biological target: T1, Histone deacetylase 1/2 (Mus musculus); assay: Inhibition of HDAC1/2 in LPS/IFNgamma-stimulated mouse RAW264.7 cells assessed as upregulation of IL-10 gene expression at 1 to 5 uM pretreated for 16 hrs followed by LPS stimulation and measured after 4 hrs by RT-qPCR analysis; type: cell-based; in short: as §2
[7] = biological target: T2, Histone deacetylase 3 (Mus musculus) (UniProt O88895); assay: Inhibition of HDAC3 in LPS/IFNgamma-stimulated mouse RAW blue cells assessed as NFkappaB transcriptional activity measured as SEAP activity at 1 to 5 uM pretreated for 16 hrs followed by LPS stimulation and measured after 4 hrs by quanti blue reagent-based reporter gene assay; in short: as §1
T2 sequence (whole entry): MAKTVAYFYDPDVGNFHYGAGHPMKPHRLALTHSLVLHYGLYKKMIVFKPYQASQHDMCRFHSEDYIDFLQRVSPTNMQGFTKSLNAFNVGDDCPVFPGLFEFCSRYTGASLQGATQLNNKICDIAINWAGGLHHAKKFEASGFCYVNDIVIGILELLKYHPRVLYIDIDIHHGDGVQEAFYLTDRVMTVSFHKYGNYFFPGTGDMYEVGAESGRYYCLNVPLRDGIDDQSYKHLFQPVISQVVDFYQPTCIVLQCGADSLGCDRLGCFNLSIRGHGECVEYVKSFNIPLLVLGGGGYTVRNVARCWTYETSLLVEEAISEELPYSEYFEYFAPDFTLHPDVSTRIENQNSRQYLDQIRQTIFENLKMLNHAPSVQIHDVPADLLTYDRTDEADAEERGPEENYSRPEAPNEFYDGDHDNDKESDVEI

[8] = biological target: T2, Histone deacetylase 3 (Mus musculus); assay: Inhibition of HDAC3 in LPS/IFNgamma-stimulated mouse RAW264.7 cells assessed as TNF-alpha gene expression at 1 uM pretreated for 16 hrs followed by LPS stimulation and measured after 4 hrs by RT-qPCR analysis; type: cell-based; in short: as §2
[9] = biological target: T2, Histone deacetylase 3 (Mus musculus); assay: Inhibition of HDAC3 in LPS/IFNgamma-stimulated mouse RAW264.7 cells assessed as IL-6 gene expression at 1 uM pretreated for 16 hrs followed by LPS stimulation and measured after 4 hrs by RT-qPCR analysis; type: cell-based; in short: as §2
[10] = biological target: T2, Histone deacetylase 3 (Mus musculus); assay: Inhibition of HDAC3 in LPS/IFNgamma-stimulated mouse RAW264.7 cells assessed as iNOS gene expression at 1 uM pretreated for 16 hrs followed by LPS stimulation and measured after 4 hrs by RT-qPCR analysis; type: cell-based; in short: as §2
[11] = biological target: T2, Histone deacetylase 3 (Mus musculus); assay: Inhibition of HDAC3 in LPS/IFNgamma-stimulated mouse RAW264.7 cells assessed as IL-10 gene expression at 1 uM pretreated for 16 hrs followed by LPS stimulation and measured after 4 hrs by RT-qPCR analysis; type: cell-based; in short: as §2
Homo sapiens [12] = species on record: Homo sapiens; assay: Selectivity ratio of IC50 for human recombinant C-terminal His-tagged HDAC3/NCOR2 to IC50 for human recombinant C-terminal His/FLAG-tagged HDAC1
In short: (§3)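 Fluorogenic assay using human recombinant HDAC1 (FLAG/His), HDAC2 (FLAG) or HDAC3/NcoR2 (His) in pH 8.0 Tris buffer with NaCl, KCl, MgCl₂, 0.01% Triton-X and 1 mg/mL BSA. Enzyme, inhibitor dilutions and Boc-Lys(ε-Ac)-AMC were incubated 90 min at 37 °C. Trypsin/200 μM vorinostat stop solution was added for 30 min, then fluorescence read (ex 370/em 460 nm). IC50s came from curve fits; the ratio is HDAC3 IC50 over HDAC2 or HDAC1 IC50.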

Homo sapiens [13] = species on record: Homo sapiens; assay: Selectivity ratio of IC50 for human recombinant C-terminal His-tagged HDAC3/NCOR2 to IC50 for human recombinant C-terminal FLAG-tagged HDAC2; in short: as §3
[14] = biological target: T1, Histone deacetylase 1/2 (Mus musculus); assay: Inhibition of HDAC1/2 in LPS/IFNgamma-stimulated mouse RAW264.7 cells assessed as upregulation of TNF-alpha gene expression at pretreated for 16 hrs followed by LPS stimulation and measured after 4 hrs by RT-qPCR analysis; type: cell-based; in short: as §2
[15] = biological target: T1, Histone deacetylase 1/2 (Mus musculus); assay: Inhibition of HDAC1/2 in LPS/IFNgamma-stimulated mouse RAW264.7 cells assessed as upregulation of IL-6 gene expression at pretreated for 16 hrs followed by LPS stimulation and measured after 4 hrs by RT-qPCR analysis; type: cell-based; in short: as §2
[16] = biological target: T1, Histone deacetylase 1/2 (Mus musculus); assay: Inhibition of HDAC1/2 in LPS/IFNgamma-stimulated mouse RAW264.7 cells assessed as upregulation of iNOS gene expression at pretreated for 16 hrs followed by LPS stimulation and measured after 4 hrs by RT-qPCR analysis; type: cell-based; in short: as §2
[17] = biological target: T1, Histone deacetylase 1/2 (Mus musculus); assay: Inhibition of HDAC1/2 in LPS/IFNgamma-stimulated mouse RAW264.7 cells assessed as upregulation of IL-10 gene expression at pretreated for 16 hrs followed by LPS stimulation and measured after 4 hrs by RT-qPCR analysis; type: cell-based; in short: as §2

Chain of Histone deacetylase 3/Nuclear receptor corepressor 2 (HDAC3/NCoR2) (O15379 whole entry): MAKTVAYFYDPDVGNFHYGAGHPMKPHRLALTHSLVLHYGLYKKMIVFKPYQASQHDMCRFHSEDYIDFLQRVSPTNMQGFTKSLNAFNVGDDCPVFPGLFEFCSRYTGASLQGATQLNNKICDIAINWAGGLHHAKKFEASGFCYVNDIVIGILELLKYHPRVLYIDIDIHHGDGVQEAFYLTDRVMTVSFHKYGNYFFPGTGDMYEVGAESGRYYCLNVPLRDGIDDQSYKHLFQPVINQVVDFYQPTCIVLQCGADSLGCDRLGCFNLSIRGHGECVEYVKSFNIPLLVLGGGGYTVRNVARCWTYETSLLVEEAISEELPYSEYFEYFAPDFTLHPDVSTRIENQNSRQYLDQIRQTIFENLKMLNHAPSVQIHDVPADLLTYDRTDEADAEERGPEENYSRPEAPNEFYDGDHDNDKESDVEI
Chain of Histone deacetylase 3/Nuclear receptor corepressor 2 (HDAC3/NCoR2) (Q9Y618 whole entry, further chain): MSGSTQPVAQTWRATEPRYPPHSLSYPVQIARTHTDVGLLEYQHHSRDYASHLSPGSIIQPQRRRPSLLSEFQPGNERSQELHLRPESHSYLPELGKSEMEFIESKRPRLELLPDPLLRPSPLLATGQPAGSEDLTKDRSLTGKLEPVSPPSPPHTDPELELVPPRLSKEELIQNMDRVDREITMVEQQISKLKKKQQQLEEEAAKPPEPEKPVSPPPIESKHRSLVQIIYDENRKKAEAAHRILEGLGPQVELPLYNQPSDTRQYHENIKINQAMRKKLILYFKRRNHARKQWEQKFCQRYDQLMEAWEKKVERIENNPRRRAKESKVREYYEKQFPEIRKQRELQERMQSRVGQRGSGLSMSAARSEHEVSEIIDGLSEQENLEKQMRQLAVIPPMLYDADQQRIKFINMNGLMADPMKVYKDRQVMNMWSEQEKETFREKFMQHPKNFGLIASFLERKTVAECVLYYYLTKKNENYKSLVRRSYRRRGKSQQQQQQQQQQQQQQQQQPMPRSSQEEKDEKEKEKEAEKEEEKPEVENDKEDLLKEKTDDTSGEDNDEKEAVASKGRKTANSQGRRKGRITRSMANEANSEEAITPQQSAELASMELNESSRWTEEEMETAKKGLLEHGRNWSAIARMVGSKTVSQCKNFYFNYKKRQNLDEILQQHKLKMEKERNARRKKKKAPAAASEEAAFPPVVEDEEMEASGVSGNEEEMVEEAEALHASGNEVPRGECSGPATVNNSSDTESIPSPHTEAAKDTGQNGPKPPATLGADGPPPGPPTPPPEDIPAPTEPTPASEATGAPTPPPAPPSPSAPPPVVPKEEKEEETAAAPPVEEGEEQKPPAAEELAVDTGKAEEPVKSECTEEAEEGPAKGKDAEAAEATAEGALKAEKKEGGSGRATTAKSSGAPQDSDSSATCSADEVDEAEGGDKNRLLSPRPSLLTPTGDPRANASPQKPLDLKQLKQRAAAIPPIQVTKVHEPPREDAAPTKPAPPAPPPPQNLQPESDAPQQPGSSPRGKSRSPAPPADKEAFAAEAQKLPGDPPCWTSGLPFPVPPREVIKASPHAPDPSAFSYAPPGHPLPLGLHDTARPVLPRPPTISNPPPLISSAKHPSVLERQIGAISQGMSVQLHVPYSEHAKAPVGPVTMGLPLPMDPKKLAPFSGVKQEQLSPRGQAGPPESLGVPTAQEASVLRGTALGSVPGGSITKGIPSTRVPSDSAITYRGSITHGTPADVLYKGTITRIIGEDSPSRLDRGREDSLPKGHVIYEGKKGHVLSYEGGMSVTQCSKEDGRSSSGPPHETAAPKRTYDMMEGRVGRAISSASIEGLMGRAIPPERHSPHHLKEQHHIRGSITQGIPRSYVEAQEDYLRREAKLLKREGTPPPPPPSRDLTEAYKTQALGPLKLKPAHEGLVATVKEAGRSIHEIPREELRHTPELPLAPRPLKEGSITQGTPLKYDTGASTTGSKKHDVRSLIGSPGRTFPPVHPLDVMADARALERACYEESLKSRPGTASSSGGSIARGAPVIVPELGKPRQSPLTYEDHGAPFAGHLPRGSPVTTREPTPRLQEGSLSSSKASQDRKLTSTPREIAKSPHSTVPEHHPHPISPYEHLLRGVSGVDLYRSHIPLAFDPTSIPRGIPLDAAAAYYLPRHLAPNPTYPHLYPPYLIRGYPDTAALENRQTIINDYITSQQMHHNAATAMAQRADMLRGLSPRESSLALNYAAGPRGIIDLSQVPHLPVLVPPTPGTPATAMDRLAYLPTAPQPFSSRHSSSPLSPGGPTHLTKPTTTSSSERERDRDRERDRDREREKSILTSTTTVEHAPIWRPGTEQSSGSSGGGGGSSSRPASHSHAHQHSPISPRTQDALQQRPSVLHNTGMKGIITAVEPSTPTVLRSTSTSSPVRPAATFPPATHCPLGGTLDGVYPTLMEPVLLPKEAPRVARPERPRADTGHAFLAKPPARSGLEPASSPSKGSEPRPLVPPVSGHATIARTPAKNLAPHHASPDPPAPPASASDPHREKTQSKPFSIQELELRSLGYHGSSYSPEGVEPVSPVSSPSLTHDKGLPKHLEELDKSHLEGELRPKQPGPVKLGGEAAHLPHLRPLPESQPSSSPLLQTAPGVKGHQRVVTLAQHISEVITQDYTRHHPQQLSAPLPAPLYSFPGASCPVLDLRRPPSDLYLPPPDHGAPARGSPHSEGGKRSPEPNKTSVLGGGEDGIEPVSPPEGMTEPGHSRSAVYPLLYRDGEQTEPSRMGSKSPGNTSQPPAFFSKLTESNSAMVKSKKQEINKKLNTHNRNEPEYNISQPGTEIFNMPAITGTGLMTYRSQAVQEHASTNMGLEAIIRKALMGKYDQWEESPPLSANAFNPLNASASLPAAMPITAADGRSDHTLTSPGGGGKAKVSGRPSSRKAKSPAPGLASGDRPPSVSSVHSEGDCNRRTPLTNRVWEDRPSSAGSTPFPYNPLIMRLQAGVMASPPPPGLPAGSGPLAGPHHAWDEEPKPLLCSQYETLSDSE
Chain of Histone deacetylase 1 (Q13547 whole entry): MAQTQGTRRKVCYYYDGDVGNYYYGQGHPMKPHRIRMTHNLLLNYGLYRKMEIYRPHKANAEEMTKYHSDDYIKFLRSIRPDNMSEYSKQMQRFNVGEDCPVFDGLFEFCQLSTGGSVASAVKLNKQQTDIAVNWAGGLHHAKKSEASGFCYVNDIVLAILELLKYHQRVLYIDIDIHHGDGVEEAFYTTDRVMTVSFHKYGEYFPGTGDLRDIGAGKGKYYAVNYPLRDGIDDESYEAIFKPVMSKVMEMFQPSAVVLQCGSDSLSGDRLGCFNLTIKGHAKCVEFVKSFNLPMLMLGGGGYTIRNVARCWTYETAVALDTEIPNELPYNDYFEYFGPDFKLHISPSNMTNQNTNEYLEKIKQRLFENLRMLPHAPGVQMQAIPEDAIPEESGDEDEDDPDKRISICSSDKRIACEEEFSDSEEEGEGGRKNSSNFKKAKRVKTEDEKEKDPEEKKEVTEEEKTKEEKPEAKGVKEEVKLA
T1 sequence (O09106 whole entry, looked up): as the sequence (Q13547 whole entry) above, with R8K, D399E, E424D counted along it
T1 sequence (P70288 whole entry, looked up): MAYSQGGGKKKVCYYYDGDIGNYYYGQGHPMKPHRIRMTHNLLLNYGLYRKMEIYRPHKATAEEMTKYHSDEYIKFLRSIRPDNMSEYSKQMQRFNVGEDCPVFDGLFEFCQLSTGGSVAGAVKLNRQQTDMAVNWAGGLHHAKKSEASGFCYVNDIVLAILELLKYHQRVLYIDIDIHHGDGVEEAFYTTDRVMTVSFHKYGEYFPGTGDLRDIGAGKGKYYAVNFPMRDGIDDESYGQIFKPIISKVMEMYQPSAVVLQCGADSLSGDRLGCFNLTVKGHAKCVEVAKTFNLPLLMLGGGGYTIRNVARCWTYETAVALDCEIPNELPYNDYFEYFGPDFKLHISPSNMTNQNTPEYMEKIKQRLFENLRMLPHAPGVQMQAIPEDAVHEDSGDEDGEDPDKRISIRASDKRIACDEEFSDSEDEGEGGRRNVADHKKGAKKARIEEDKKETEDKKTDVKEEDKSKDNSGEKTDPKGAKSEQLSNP
Chain of Histone deacetylase 2 (Q92769 whole entry): as the sequence (P70288 whole entry, looked up) above, with A289V, P477T, A480T counted along it
Chain of Histone deacetylase 1 (Mus musculus) (O09106 whole entry): as the sequence (Q13547 whole entry) above, with R8K, D399E, E424D counted along it

Row | IC50 (Histone deacetylase 1) [µM] | IC50 (Histone deacetylase 2) [µM] | IC50 [1] [µM] | SMILES | Activity (RAW264.7) | other results
1 | 1 | 1.4 | 0.6 | Nc1ccccc1NC(=O)c1ccc(CNc2ccccc2)cc1 | – | –
2 | 1.3 | 4.2 | 5 | C[C@@H](Nc1ccccc1)c1ccc(C(=O)Nc2ccccc2N)cc1 | Non-Toxic | Activity [2]: Active; Activity [3]: Active; Activity [4]: Active; Activity [5]: Active; Activity [6]: Active
3 | 2.4 | 8.3 | 11 | C[C@H](Nc1ccccc1)c1ccc(C(=O)Nc2ccccc2N)cc1 | Non-Toxic | –
4 | 2.3 | 7 | 8.5 | CC(Nc1ccccc1)c1ccc(C(=O)Nc2ccccc2N)cc1 (stereo not drawn) | Non-Toxic | Ratio IC50 (Homo sapiens [12]): 3.7; Ratio IC50 (Homo sapiens [13]): 1.2; Activity [14]: Active; Activity [15]: Active; Activity [16]: Active; Activity [17]: Active

Further lines, the molecule ahead of its results:

Row | SMILES | IC50 (Histone deacetylase 1) [µM] | IC50 (Histone deacetylase 2) [µM] | IC50 [1] [µM] | Activity (RAW264.7) | other results
5 | CN(Cc1ccc(C(=O)Nc2ccccc2N)cc1)c1ccccc1 | 1 | 0.5 | 2.8 | – | –
6 | Nc1ccccc1NC(=O)CCCCCC(=O)c1ccccc1 | 1.9 | 3.7 | 1.2 | – | –
7 | Nc1ccccc1NC(=O)CCCCNC(=O)c1ccccc1 | – | – | – | Non-Toxic | –
8 | Nc1cc(F)ccc1NC(=O)/C=C/c1cnn(C/C=C/c2ccccc2)c1 | – | – | – | Non-Toxic | Activity [7]: inactive; Activity [8]: inactive; Activity [9]: inactive; Activity [10]: inactive; Activity [11]: inactive
9 | Nc1ccccc1NC(=O)c1ccc(C(=O)Nc2ccccc2)cc1 | 3 | 5.4 | 16 | – | Ratio IC50 (Homo sapiens [12]): 5.3; Ratio IC50 (Homo sapiens [13]): 3
10 | Nc1ccccc1NC(=O)CCCCCNc1ccccc1 | 1.2 | 1.3 | 0.4 | – | –
11 | Nc1ccccc1NC(=O)c1ccc(CNC(=O)OCc2cccnc2)cc1 [ENTINOSTAT] | – | – | – | Non-Toxic | –
